Test results from ChEMBL document CHEMBL1127330, “N-Phosphonomethyl dipeptides and their phosphonate prodrugs, a new generation of neutral endopeptidase (NEP, EC 3.4.24.11) inhibitors” (J Med Chem, 1994).

Assays:
[1] = Ratio of maximum plasma concentration (C) measured ex vivo to that of IC50 of (10a or 10c) in rat treated intravenously with 10 mg/kg; assay type: functional; details: route intravenous
Procedure, shortened: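 Conscious rats, femorally catheterised 24 h earlier, dosed iv at 10 mg/kg. Arterial blood was sampled before and at intervals after dosing into EDTA, then centrifuged. Plasma was ultrafiltered through a 30 000 MW cutoff with 0.1 N HCl at 10 °C. Unbound active inhibitor in the ultrafiltrate was measured by GAAP/rat kidney membrane NEP assay and expressed relative to the IC50 of the active metabolite.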

[2] = target: T1, Neprilysin (Rattus norvegicus, UniProt P07861); test: In vitro inhibition of Neutral endopeptidase (NEP) enzyme
T1 sequence (P07861 whole entry): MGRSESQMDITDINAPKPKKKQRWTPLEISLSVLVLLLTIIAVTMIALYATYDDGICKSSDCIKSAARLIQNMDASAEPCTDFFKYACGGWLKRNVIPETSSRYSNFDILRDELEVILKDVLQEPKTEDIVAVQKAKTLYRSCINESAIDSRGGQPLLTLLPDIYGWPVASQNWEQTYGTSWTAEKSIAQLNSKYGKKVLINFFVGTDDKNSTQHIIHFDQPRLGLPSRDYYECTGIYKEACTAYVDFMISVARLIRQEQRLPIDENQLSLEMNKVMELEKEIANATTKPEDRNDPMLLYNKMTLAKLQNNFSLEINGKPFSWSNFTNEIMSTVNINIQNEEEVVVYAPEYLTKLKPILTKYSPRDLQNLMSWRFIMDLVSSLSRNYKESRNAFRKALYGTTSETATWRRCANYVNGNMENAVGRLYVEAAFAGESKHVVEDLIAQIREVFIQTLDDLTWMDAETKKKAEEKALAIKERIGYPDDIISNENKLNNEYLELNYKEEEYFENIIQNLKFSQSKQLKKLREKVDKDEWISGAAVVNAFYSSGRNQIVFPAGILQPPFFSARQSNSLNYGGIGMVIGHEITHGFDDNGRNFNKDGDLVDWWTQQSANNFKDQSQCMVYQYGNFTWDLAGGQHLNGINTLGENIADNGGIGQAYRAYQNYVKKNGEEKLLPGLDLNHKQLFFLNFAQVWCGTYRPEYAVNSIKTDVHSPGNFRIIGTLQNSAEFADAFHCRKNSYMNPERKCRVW

SMILES	Ratio [1]	IC50 [2] [nM]
CCOC(=O)CCNC(=O)C(Cc1ccc(-c2ccccc2)cc1)NCP(=O)(OCOC(=O)C(C)C)OCOC(=O)C(C)C (configuration not stated)	535	
CCOC(=O)CCNC(=O)C(Cc1ccc(-c2ccccc2)cc1)NCP(=O)(O)O (configuration not stated)		120
O=C(O)CCNC(=O)[C@@H](Cc1ccc(-c2ccccc2)cc1)NCP(=O)(O)O		1800
COc1cccc(OP(=O)(CN[C@@H](Cc2ccc(-c3ccccc3)cc2)C(=O)NCCC(=O)O)Oc2cccc(OC)c2)c1	240	
Cc1ccc(OP(=O)(CN[C@@H](Cc2ccc(-c3ccccc3)cc2)C(=O)NCCC(=O)O)Oc2ccc(C)c(C)c2)cc1C	40	
O=C(O)CCCNC(=O)C(Cc1ccc(-c2ccccc2)cc1)NCP(=O)(O)O (configuration not stated)		11
CCC(=O)OC(C)OP(=O)(CNC(Cc1ccc(-c2ccccc2)cc1)C(=O)NCCC(=O)O)OC(C)OC(=O)CC (configuration not stated)	283	
CC(C)(C)C(=O)OCOP(=O)(CNC(Cc1ccc(-c2ccccc2)cc1)C(=O)NCCC(=O)O)OCOC(=O)C(C)(C)C (configuration not stated)	322	
CCOC(=O)CCNC(=O)C(Cc1ccc(-c2ccccc2)cc1)NCP(=O)(OC(OC(=O)CC)C(C)C)OC(OC(=O)CC)C(C)C (configuration not stated)	503	
C[C@H](NC(=O)C(Cc1ccc(-c2ccccc2)cc1)NCP(=O)(O)O)C(=O)O (some centres not stated)		3
CCN(CC)C(=O)COC(=O)CCNC(=O)[C@H](Cc1ccc(-c2ccccc2)cc1)NCP(=O)(O)Oc1ccccc1	9	
CCOC(=O)CCNC(=O)C(Cc1ccc(-c2ccccc2)cc1)NCP(=O)(OCOC(=O)C(C)(C)C)OCOC(=O)C(C)(C)C (configuration not stated)	816	
CCOC(=O)CCNC(=O)C(Cc1ccc(-c2ccccc2)cc1)NCP(=O)(OC(OC(=O)CC)C1CCCCC1)OC(OC(=O)CC)C1CCCCC1 (configuration not stated)	64	
CCN(CC)C(=O)COC(=O)CCNC(=O)[C@H](Cc1ccc(-c2ccccc2)cc1)NCP(=O)(Oc1ccccc1)Oc1ccccc1	135	
O=C(O)CCNC(=O)[C@H](Cc1ccc(-c2ccccc2)cc1)NCP(=O)(O)O		1.9
CCCc1ccc(OP(=O)(CN[C@@H](Cc2ccc(-c3ccccc3)cc2)C(=O)NCCC(=O)O)Oc2ccc(CCC)cc2)cc1	18	
CCOP(=O)(CNC(Cc1ccc(-c2ccccc2)cc1)C(=O)NCCC(=O)O)OCC (configuration not stated)		> 1000
O=C(O)CCNC(=O)C(Cc1ccccc1)CP(=O)(O)O (configuration not stated)		207
CC(C)N(C(=O)COC(=O)CCNC(=O)[C@H](Cc1ccc(-c2ccccc2)cc1)NCP(=O)(O)Oc1ccccc1)C(C)C	5	
O=C(O)CCNC(=O)C(Cc1ccc(-c2ccccc2)cc1)NCP(=O)(O)O (configuration not stated)		4
O=C(O)CCNC(=O)C(Cc1ccccc1)NCP(=O)(O)O (configuration not stated)		1150
CCOC(=O)CCNC(=O)[C@H](Cc1ccc(-c2ccccc2)cc1)NCP(=O)(Oc1ccccc1)Oc1ccccc1	160	
O=C(CCNC(=O)[C@H](Cc1ccc(-c2ccccc2)cc1)NCP(=O)(Oc1ccccc1)Oc1ccccc1)OC1CCc2ccccc21 (some centres not stated)	69	

SMILES	Ratio [1]	IC50 [2] [nM]
O=C(CCNC(=O)[C@H](Cc1ccc(-c2ccccc2)cc1)NCP(=O)(O)Oc1ccccc1)OCc1ccccc1	16	
COc1ccc(OP(=O)(CN[C@@H](Cc2ccc(-c3ccccc3)cc2)C(=O)NCCC(=O)O)Oc2ccc(OC)cc2)cc1	5	
CCOC(=O)CCNC(=O)C(Cc1ccc(-c2ccccc2)cc1)NCP(=O)(OC(OC(=O)C(C)C)C(C)C)OC(OC(=O)C(C)C)C(C)C (configuration not stated)	97	
CC(C)C[C@H](NP(=O)(O)O[C@@H]1O[C@@H](C)[C@H](O)[C@@H](O)[C@H]1O)C(=O)N[C@@H](Cc1c[nH]c2ccccc12)C(=O)O [PHOSPHORAMIDON]		27
O=C(N[C@H](C(=O)O)c1ccccc1)C(Cc1ccc(-c2ccccc2)cc1)NCP(=O)(O)O (some centres not stated)		2
CC(C)c1ccc(OP(=O)(CN[C@@H](Cc2ccc(-c3ccccc3)cc2)C(=O)NCCC(=O)O)Oc2ccc(C(C)C)cc2)cc1	40	
O=C(O)c1ccc(NC(=O)C(Cc2ccc(-c3ccccc3)cc2)NCP(=O)(O)O)cc1 (configuration not stated)		10
O=C(O)CCNC(=O)C(Cc1ccccc1)OP(=O)(O)CCCCc1ccccc1 (configuration not stated)		> 1000
O=C(O)CCNC(=O)C(Cc1ccccc1)CP(=O)(O)OCCc1ccccc1 (configuration not stated)		> 1000
CCCCCCCC(=O)OC(OP(=O)(O)CNC(Cc1ccc(-c2ccccc2)cc1)C(=O)NCCC(=O)OCC)C(C)C (configuration not stated)	50	
O=C(CCNC(=O)[C@H](Cc1ccc(-c2ccccc2)cc1)NCP(=O)(Oc1ccccc1)Oc1ccccc1)OCc1ccccc1	75	
Cc1cc(C)cc(OP(=O)(CN[C@@H](Cc2ccc(-c3ccccc3)cc2)C(=O)NCCC(=O)O)Oc2cc(C)cc(C)c2)c1	149	
O=C(O)CCNC(=O)[C@H](Cc1ccc(-c2ccccc2)cc1)NCP(=O)(Oc1ccccc1)Oc1ccccc1	225	
O=C(O)CNC(=O)C(Cc1ccc(-c2ccccc2)cc1)NCP(=O)(O)O (configuration not stated)		5
Cc1ccc(OP(=O)(CN[C@@H](Cc2ccc(-c3ccccc3)cc2)C(=O)NCCC(=O)O)Oc2ccc(C)cc2)cc1	31	
COP(=O)(O)CNC(Cc1ccc(-c2ccccc2)cc1)C(=O)NCCC(=O)O (configuration not stated)		301
O=C(O)CCNC(=O)C(Cc1ccccc1)OP(=O)(O)CNC(=O)OCc1ccccc1 (configuration not stated)		> 1000
O=C(O)CCNC(=O)C(Cc1ccc(-c2ccccc2)cc1)NCP(=O)(O)OCc1ccccc1 (configuration not stated)		1000
O=C(O)CCNC(=O)[C@H](Cc1ccc(-c2ccccc2)cc1)NCP(=O)(O)Oc1ccccc1	41	238
O=C(O)CCNC(=O)C(Cc1ccccc1)OP(=O)(O)CCc1ccccc1 (configuration not stated)		> 1000
O=C(O)CCNC(=O)C(Cc1ccc(-c2ccc(F)cc2)cc1)NCP(=O)(O)O (configuration not stated)		14
CCC(=O)OC(OP(=O)(CNC(Cc1ccc(-c2ccccc2)cc1)C(=O)NCCC(=O)O)OC(OC(=O)CC)C(C)C)C(C)C (configuration not stated)	380	
O=C(O)CCNC(=O)[C@H](Cc1ccc(-c2ccccc2)cc1)NCP(=O)(OC1CCc2ccccc21)OC1CCc2ccccc21 (some centres not stated)	41	
